Measured values collected from several papers.
Lines come from different studies, so protocols differ.
Target: Tyrosine-protein kinase HCK (HCK, Homo sapiens, UniProt P08631)

| Compound | test | conditions | remaining binding [%] |
| --- | --- | --- | --- |
| CN(CCCC(F)(F)F)c1nccc(-c2cnn3ncccc23)n1 | binding | 1 µM | 99 |
| COc1ccc2c(O[C@@H]3C[C@H]4C(=O)N[C@]5(C(=O)O)CC5/C=C\CCCCC[C@H](NC(=O)OC5CCCC5)C(=O)N4C3)cc(-c3csc(NC(=O)C(C)C)n3)nc2c1C (stereo partly drawn) | cell-free assay, competition with immobilised ligand | 1 µM | 100 |
| N[C@H]1CCN(c2nccc(-c3cnn4ncccc34)n2)C1 | binding | 1 µM | 98 |
| Nc1ncc2c(n1)-c1c([nH]c3ccc(C#CC4CC4)cc13)CCCC2 | binding, competition with immobilised ligand | 1 µM | 100 |
| O=C(NCc1ncc(C(F)(F)F)cc1Cl)c1ccc2c(c1)C1(CCS(=O)(=O)CC1)[C@@H](C1CC1)N2S(=O)(=O)c1ccc(F)cc1 | cell-free assay, competition with immobilised ligand | 1 µM | 86 |
| COc1ncc2cc3ccccc3nc2c1C#N | cell-free assay, competition with immobilised ligand | 5 µM | 100 |
| CC1CCCN1c1nccc(-c2cnn3ncccc23)n1 (stereo not drawn) | binding | 1 µM | 100 |
| c1cncc(-c2cccc(Nc3nccc(NC4CCCCC4)n3)c2)c1 | binding, competition with immobilised ligand | 10 µM | 3.1 |
| O=C(c1ccc(Nc2nccc(-c3cc4ccccc4s3)n2)cc1)N1CCC(N2CCCC2)CC1 | binding, competition with immobilised ligand | 1 µM | 100 |
| Cc1nc(C2CCN(C(=O)c3ccc(OC(F)(F)F)cc3N)CC2)c2ncc(N3CCN(C)CC3)cc2n1 | cell-free assay, competition with immobilised ligand | 1 µM | 95 |
| Cc1cnn2ncc(-c3ccnc(N(C)C)n3)c2c1 | binding | 1 µM | 100 |
| CNC(=O)[C@@H]1CC[C@@H](n2c(-c3ccc4cnccc4c3)nc3ccc(C(=O)NCc4cccc(C(N)=O)c4)cc32)C1 | binding, competition with immobilised ligand | 1 µM | 93 |
| CN(C)c1nccc(-c2cnn3ncccc23)n1 | binding | 1 µM | 100 |
| CN1CCN(c2cnc3c(C4CCN(C(=O)c5ccc(OC(F)(F)F)cc5N)CC4)ncnc3c2)CC1 | cell-free assay, competition with immobilised ligand | 1 µM | 95 |
| COc1cnc(Nc2cccc(S(N)(=O)=O)c2)nc1N1CCN(c2ccccc2)CC1 | binding, competition with immobilised ligand | 1 µM | 100 |
| C[C@H]1CCN(c2nccc(-c3cnn4ncccc34)n2)C1 | binding | 1 µM | 95 |
| O=C(Nc1cnc(Oc2ccc(F)cc2)nc1)N1CCc2ncccc2[C@@H]1c1ccc(F)cc1 | cell-free assay, competition with immobilised ligand | 1 µM | 96 |
| O=C(c1ccc(Nc2ncc(Cl)c(-c3ccc(Cl)s3)n2)cc1)N1CCC(N2CCCC2)CC1 | binding, competition with immobilised ligand | 1 µM | 100 |
| O=C(NCC1CCOCC1)c1n[nH]cc1NC(=O)c1c(F)cccc1F | binding, competition with immobilised ligand | 1 µM | 100 |
| O=C(NCCCN1CCOCC1)c1ccc(Nc2nccc(-c3cc4ccccc4s3)n2)cc1 | binding, competition with immobilised ligand | 1 µM | 95 |
| O=C1NC(c2ccccn2)Sc2ccccc21 (stereo not drawn) | cell-free assay, competition with immobilised ligand | 1 µM | 90 |
